In publication PMC9401544 (Clinical Cancer Research, 2021):

Tests used:
[1] = system: tenosynovial giant cell tumor (TGCT); experiment: Tumor response by RECIST 1.1; type: in vivo, human
[2] = system: advanced solid tumors (MEC, GIST, ATC, malignant effusions, miscellaneous tumor types); type: in vivo, human
How it was run: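 Adults with advanced, incurable tumours received 1,000 mg/day, split 600 mg morning and 400 mg evening, continued to progression or unacceptable toxicity. Response was assessed locally by imaging at baseline and every 2 months per RECIST version 1.1, with readings not blinded to visit order. Data cutoff was 31 January 2018.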

[3] = system: patients with advanced solid tumors (TGCT and non-TGCT cohorts); experiment: Drug exposure: treatment duration, dose reductions, drug holidays; type: in vivo, human
How it was run: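 Adult patients at 12 US centres took 1,000 mg/day (600 mg morning, 400 mg evening) until progression or unacceptable toxicity. Dose changes, usually in 200 mg/day steps, and temporary holds for toxicity or other reasons were allowed. Exposure was tallied to the 31 January 2018 cutoff. Months were computed as days divided by 30.4167.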

[4] = system: patients with advanced solid tumors (TGCT and non-TGCT cohorts); experiment: Safety: adverse events, laboratory assessments, ECG; type: in vivo, human
patients with TGCT = settings: cited from earlier work
[5] = system: tenosynovial giant cell tumor (TGCT); settings: 3 of the 4 TGCT patients; cited from earlier work
[6] = system: tenosynovial giant cell tumor (TGCT); settings: patients with TGCT, usually; cited from earlier work
[7] = 13 TGCT subjects that remained on treatment, as of February 2021

## FC(F)(F)c1ccc(CNc2ccc(Cc3c[nH]c4ncc(Cl)cc34)cn2)cn1 [pexidartinib]
[1]; [7]
  median DOR: 1,529 days
  median PFS: 1,764 days
[1]; CR + PR, of 39 FAS
  patients with TGCT who achieved a response, RECIST 1.1: 24 patients
[1]; TGCT
  PR, RECIST 1.1: 22 patients
  complete response (CR), RECIST 1.1: 2 patients
  patients who progressed while on therapy, modified tumor response criteria: 3 patients
  patients with SD that lasted for at least 6 months, RECIST 1.1: 8 patients
  patients with at least a 50% reduction in sum of longest tumor diameter: Fifteen
[1]; TGCT FAS (n = 39)
  disease control rate (DCR = CR + PR + SD), RECIST 1.1: 82%
[1]; TGCT efficacy-evaluable (n = 37)
  disease control rate (DCR = CR + PR + SD), RECIST 1.1: 86%
[1]; TGCT efficacy-evaluable population (n = 37)
  objective response rate (ORR), RECIST 1.1 per local reading: 65%
[1]; TGCT, RECIST 1.1
  25th percentile for duration of response (DOR): 943 days
[1]; both the FAS and efficacy-evaluable TGCT populations
  ORR, RECIST 1.1: over 60%
[2]; non-TGCT
  patients with prolonged (>6 months) SD: 6 patients
[2]; non-TGCT patients
  median progression-free survival (PFS): 56 days
[2]; non-TGCT population (n = 52)
  patients with partial response (PR): 1 patients
  patients with stable disease (SD) as best response: Fifteen
[3]; of the 39 patients with TGCT
  patients who had a drug holiday: 27 (69%) n (%)
  patients who required dose reduction: 24 (62%) n (%)
[3]; of the 91 patients
  patients who experienced a drug holiday: 40 (44%) n (%)
  patients who required dose reduction: 30 (33%) n (%)
[4]; all 91 patients
  cases meeting Hy's law criteria: no cases that met criteria for Hy's law
[4]; all patients
  decreases in platelets, hemoglobin, white blood cells (neutrophils, lymphocytes): grade: generally grade 2 or less
  electrocardiogram abnormalities: No patient had clinically significant electrocardiogram abnormalities
[4]; non-TGCT patients
  AST increase, treatment-related AE of grade ≥ 3: 4%
  fatigue, treatment-related AE of grade ≥ 3: 6%
  hypophosphatemia, treatment-related AE of grade ≥ 3: 4%
[4]; of the 91 patients
  patients with grade 3 elevations in aminotransferase levels: 6 patients
[4]; patients with TGCT
  alanine aminotransferase increase, grade ≥ 3 treatment-related AE: 10%
  aspartate aminotransferase (AST) increase, grade ≥ 3 treatment-related AE: 8%
  hypophosphatemia, grade ≥ 3 treatment-related AE: 10%
  nausea, treatment-related AE: 56%
  periorbital edema, treatment-related AE: 39%
  pruritus, treatment-related AE: 31%
Patients with TGCT; all cases, weeks of treatment
  time of presentation of serious liver toxicity: ≤ 8 weeks
Patients with TGCT; long-term treatment
  isolated aminotransferase elevations, share of hepatic adverse reactions: > 90%
[5]
  RECIST response in patients who had previously received other TKI treatment: 75%
[6]
  time to radiologic response: ≤ 4 months
